Legend:
Rattus norvegicus = test: Hepatic blood flow in CD rat at 1 mg/kg, iv; assay type: ADME, organism-based, Liver; set-up: dose 1 mg/kg, route intravenous; conditions: in vivo
[1] = test system: Human immunodeficiency virus; test: Antiviral activity against pseudotype HIV after 2 days in absence of human serum albumin; assay type: functional, organism-based; conditions: Human immunodeficiency virus 1, 48 h
Summary of the method: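 VSV-G-pseudotyped HIV vector carrying luciferase, harvested from transfected 293T cells. Target 293T cells (2 × 10^4 per well) mixed with vector at about 100K CPM and plated onto compounds in DMEM + 10% FCS. Incubated 2 days at 37 °C, 5% CO2. Luciferase read by Steady Glo luminescence. Values are means ± standard error (N > 1).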

[2] = Clearance in CD rat at 1 mg/kg, iv; assay type: ADME, organism-based; set-up: dose 1 mg/kg, route intravenous; conditions: in vivo
Summary of the method: (§1)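 Male CD rats, n = 2, given 1 mg/kg iv (1 mL/kg, fasted) in 10% DMSO/15% Solutol/75% 0.05 M […]. Blood drawn via implanted venous cannula at timed intervals over 24 h, EDTA plasma analysed by LC/MS/MS.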

[3] = Cytotoxicity against human MT4 cells after 5 days by MTS assay; assay type: cell-based; conditions: read-out: CCIC50
Summary of the method: (§2)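 MT-4 cells in RPMI with 15% FBS, 10% T-cell growth factor and 10 µg/mL gentamicin, cultured 5 days at 37 °C, 5% CO₂. Compound-induced cytotoxicity (CCIC50) measured by MTS staining at OD 492 nm, in parallel with the HIV-1 IIIB antiviral MTS readout in the same cell line.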

[4] = test system: Human immunodeficiency virus 1; test: Ratio of IC50 for HIV1 3B in presence of human serum albumin to IC50 for HIV1 3B in absence of human serum albumin; assay type: functional
Summary of the method: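 MT-4/HIV-1 IIIB MTS cytopathic-effect assay, 5 days at 37 °C, run in standard medium and again with 40 mg/mL HSA added. The ratio compares the IC50 with HSA to the IC50 without.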

[5] = Volume of distribution at steady state in CD rat at 1 mg/kg, iv; assay type: ADME, organism-based; set-up: dose 1 mg/kg, route intravenous; conditions: in vivo, read-out: Vdss; summary of the method: as §1
[6] = test system: Human immunodeficiency virus; test: Antiviral activity against pseudotype HIV after 2 days in presence 40 mg/mL human serum albumin; assay type: functional, organism-based; conditions: Human immunodeficiency virus 1, 48 h
Summary of the method: (§3)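 Pseudotyped HIV luciferase assay in 293T cells (2 × 10^4 per well), 2 days at 37 °C in DMEM + 10% FCS, luminescence read-out. Run with and without added serum protein, 40 mg/mL HSA. Line 5 is the ratio of the IC50 with HSA to the IC50 without.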

[7] = Oral bioavailability in fasted CD rat at 5 mg/kg; assay type: ADME, organism-based; conditions: in vivo
Summary of the method: (§4)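 Male CD rats, n = 2 per arm, dosed 5 mg/kg po (5 mL/kg) in 10% DMSO/15% Solutol/75% 0.05 M […]. Fasted arm had food removed the evening before and returned 4 h post-dose; other arm nonfasted. Cannula blood sampled over 24 h, EDTA plasma by LC/MS/MS. Bioavailability referenced to the 1 mg/kg iv arm.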

[8] = Inhibition of HIV recombinant integrase strand transfer assay; set-up: species or system Human immunodeficiency virus
Summary of the method: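 Recombinant integrase (2 µM) preassembled with biotinylated donor DNA on streptavidin SPA beads (MOPS pH 7.2, MgCl₂, DTT, 5 min, 37 °C), then washed. Compound in DMSO (6.7% final) preincubated 60 min at 37 °C. [³H] target DNA added at 7 nM final, strand transfer run 25-45 min at 37 °C, EDTA quench, SPA readout. Mean ± standard error.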

[9] = test system: Human immunodeficiency virus 1; test: Antiviral activity against HIV1 3B infected in human MT4 cells assessed as inhibition of virus-induced cytopathic effect albumin after 5 days by MTS method in presence of 40 mg/mL human serum albumin; assay type: functional, organism-based; conditions: Human immunodeficiency virus 1, 3B, MT4, 120 h
Summary of the method: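 HIV-1 IIIB infection of MT-4 cells for 1 h at 37 °C, then cells added to prediluted compounds in RPMI with 15% FBS, 10% T-cell growth factor, 10 µg/mL gentamicin, plus 40 mg/mL HSA. 5 days at 37 °C, 5% CO₂. Cytopathic effect read by MTS staining at OD 492 nm. Mean ± standard error where N > 1.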

[10] = test system: Human immunodeficiency virus 1; test: Antiviral activity against HIV1 3B infected in human MT4 cells assessed as inhibition of virus-induced cytopathic effect after 5 days by MTS method; assay type: functional, organism-based; conditions: Human immunodeficiency virus 1, 3B, MT4, 120 h
Summary of the method: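 HIV-1 IIIB infection of MT-4 cells (HTLV-1 transformed) for 1 h at 37 °C, 5% CO2. Cells then added to compounds prediluted in RPMI with FBS and gentamicin; final assay medium had 15% FBS and 10% T-cell growth factor. Incubated 5 days at 37 °C. Virus-induced cytopathic effect read by MTS staining, OD 492 nm. Cytotoxicity measured in parallel.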

[11] = Oral bioavailability in non fasted CD rat at 5 mg/kg; assay type: ADME, organism-based; conditions: in vivo; summary of the method: as §4
MT4 [12] = test: Cytotoxicity against human MT4 cells up to =>7 uM after 5 days by MTS assay; assay type: cell-based; conditions: mt4, 120 h; summary of the method: as §2
[13] = Therapeutic index, ratio of CCIC50 for human MT4 cells to IC50 for HIV1 3B; assay type: cell-based; summary of the method: as §2
MT4 [14] = test: Cytotoxicity against human MT4 cells up to 8 to 10 uM after 5 days by MTS assay; assay type: cell-based; conditions: mt4, 120 h; summary of the method: as §2
[15] = test system: Human immunodeficiency virus; test: Ratio of IC50 for pseudotype HIV in presence of human serum albumin to IC50 for pseudotype HIV in absence of human serum albumin; assay type: functional; summary of the method: as §3

Compound	IC50 [1]	CC50 at 120 h [3]	IC50 [6]	IC50 [8]	IC50 [10]	Activity (MT4 [12])	also measured
COCCNC(=O)c1c(O)c2ncc(Cc3ccc(F)cc3)cc2n(C)c1=O	2 nM	> 20000 nM	50 nM	4 nM	5 nM		QH (Rattus norvegicus): 20%; clearance [2]: 11.8 mL/min/kg; Ratio IC50 [4]: <10; Vd [5]: 0.6 L/kg; bioavailability [7]: 25%; IC50 [9]: 48 nM; bioavailability [11]: 20%
CNC(=O)c1c(O)c2ncc(Cc3ccc(F)cc3)cc2n(C)c1=O	1.4 nM	20000 nM	57 nM	4.1 nM	11 nM	Non-toxic	
CNC(=O)c1c(O)c2ncc(Cc3ccc(F)cc3)cc2[nH]c1=O	3.4 nM	> 8000 nM	119 nM	6 nM	30 nM	Non-toxic	selectivity ratio [13]: > 100
CCOC(=O)c1c(O)c2ncc(Cc3ccc(F)cc3)cc2n(C)c1=O	77 nM	6000 nM	12000 nM	6 nM	1300 nM		
CCOC(=O)c1c(O)c2ncc(Cc3ccc(F)cc3)cc2[nH]c1=O	1200 nM			13 nM	1200 nM		
CCOC(=O)c1c(O)c2ncc(Cc3ccc(F)cc3)cc2n(CC(C)C)c1=O	155 nM			22 nM			
CCOC(=O)c1c(O)c2ncc(Cc3ccc(F)cc3)cc2n(CC2CC2)c1=O	358 nM			15 nM			
O=C(NC1CC1)c1c(O)c2ncc(Cc3ccc(F)cc3)cc2[nH]c1=O	8 nM	> 8000 nM	> 14000 nM	10 nM	78 nM	Non-toxic	selectivity ratio [13]: > 100
CC(C)CNC(=O)c1c(O)c2ncc(Cc3ccc(F)cc3)cc2[nH]c1=O	4 nM	7000 nM	2500 nM	6 nM	68 nM	Non-toxic	selectivity ratio [13]: > 100
COCCNC(=O)c1c(O)c2ncc(Cc3ccc(F)cc3)cc2[nH]c1=O	4.2 nM	> 8000 nM	36 nM	5 nM	36 nM		Activity (MT4 [14]): Non-toxic
COC(=O)c1c(O)c2ncccc2[nH]c1=O	> 14000 nM	> 125000 nM		> 500000 nM	> 125000 nM		
CCOC(=O)c1c(O)c2ncc(Cc3ccccc3)cc2[nH]c1=O	3700 nM	103000 nM		3 nM	> 39500 nM		
COC(=O)c1c(O)c2ncc(Cc3ccccc3)cc2[nH]c1=O	14000 nM	> 125000 nM		8 nM	> 125000 nM		
CCNC(=O)c1c(O)c2ncc(Cc3ccc(F)cc3)cc2n(C)c1=O	1.6 nM	> 50000 nM	661 nM	4 nM	3.5 nM	Non-toxic	IC50 [9]: 4000 nM
NC(=O)c1c(O)c2ncc(Cc3ccc(F)cc3)cc2[nH]c1=O	66 nM		656 nM	45 nM			Ratio IC50 [15]: 10
COCCNC(=O)c1c(O)c2ncc(Cc3ccccc3)cc2[nH]c1=O	14 nM	> 10000 nM	59 nM	7 nM	91 nM		Activity (MT4 [14]): Non-toxic

From ChEMBL document CHEMBL1138484, “Synthesis and antiviral activity of 7-benzyl-4-hydroxy-1,5-naphthyridin-2(1H)-one HIV integrase inhibitors” (J Med Chem, 2009)
